Assays:
[1] = Protein binding in Beagle dog plasma at 5 uM; assay type: ADME, cell-free, Canis lupus familiaris; settings: read-out: PPB (converted)
[2] = Protein binding in cynomolgus monkey plasma at 5 uM; assay type: ADME, cell-free, Macaca fascicularis; settings: read-out: PPB (converted)
B16-F10 [3] = test: Antitumor activity against mouse B16F10 cells xenografted in C57BL/6 mouse assessed as tumor volume at 12.5 mg/kg/day, po after 14 days; assay type: functional
B16-F10 [4] = test: Antitumor activity against mouse B16F10 cells xenografted in C57BL/6 mouse assessed as growth inhibition at 12.5 mg/kg/day, po after 14 days relative to control; assay type: functional
B16-F10 [5] = test: Potentiation of temozolomide-induced cytotoxicity against mouse B16F10 cells xenografted in C57BL/6 mouse assessed as growth inhibition at 12.5 mg/kg/day, po after 17 days relative to temozolomide monotherapy; assay type: functional
Outline: (§1)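 B16F10 syngeneic model: 6×10^4 cells in 50% matrigel injected sc into the flank of 6–8 week old female C57BL/6 mice (20 g), allocated to groups by injection order. Inhibitor given po bid days 6–11 at 1, 5 or 12.5 mg/kg/day; temozolomide 50 mg/kg/day po qd days 6–11. Tumor volume by caliper as L×W²/2; TGI versus temozolomide alone.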

B16-F10 [6] = test: Potentiation of temozolomide-induced cytotoxicity against mouse B16F10 cells xenografted in C57BL/6 mouse assessed as growth inhibition at 5 mg/kg/day, po after 17 days relative to temozolomide monotherapy; assay type: functional; outline: as §1
B16-F10 [7] = test: Potentiation of temozolomide-induced cytotoxicity against mouse B16F10 cells xenografted in C57BL/6 mouse assessed as growth inhibition at 1 mg/kg/day, po after 17 days relative to temozolomide monotherapy; assay type: functional; outline: as §1
MX1 [8] = test: Potentiation of carboplatin-induced cytotoxicity against human MX1 cells xenografted in SCID mouse assessed as growth inhibition at 1 mg/kg/day, sc osmotic minipump after 42 days relative to carboplatin monotherapy; assay type: functional; settings: route subcutaneous
Outline: (§2)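 MX-1 xenograft: 0.2 cc of 1:10 tumor brei injected sc into the flank of female SCID mice on day 0; size-matched on day 15, 10 mice/group. Inhibitor 1–50 mg/kg/day by sc osmotic minipump for 14 days from day 18; carboplatin 10 mg/kg ip on days 20, 24 and 28. Caliper volumes as L×W²/2; TGI relative to carboplatin alone.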

MX1 [9] = test: Potentiation of carboplatin-induced cytotoxicity against human MX1 cells xenografted in SCID mouse assessed as growth inhibition at 12.5 mg/kg/day, sc osmotic minipump after 42 days relative to carboplatin monotherapy; assay type: functional; settings: route subcutaneous; outline: as §2
MX1 [10] = test: Potentiation of carboplatin-induced cytotoxicity against human MX1 cells xenografted in SCID mouse assessed as growth inhibition at 5 mg/kg/day, sc osmotic minipump after 42 days relative to carboplatin monotherapy; assay type: functional; settings: route subcutaneous; outline: as §2
MX1 [11] = test: Potentiation of cyclophosphamide-induced cytotoxicity against human MX1 cells xenografted in SCID mouse assessed as growth inhibition at 5 mg/kg/day, sc osmotic minipump after 48 days relative to cyclophosphamide monotherapy; assay type: functional; settings: route subcutaneous
Outline: (§3)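 Female SCID mice bearing sc MX-1 brei (0.2 cc of 1:10, day 0), size-matched on day 15, 10 per group. Inhibitor 5, 12.5 or 25 mg/kg/day by sc osmotic minipump for 14 days from day 18; cyclophosphamide 12.5 mg/kg ip on days 20, 24 and 28. Volumes from caliper L×W²/2; TGI versus cyclophosphamide alone.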

MX1 [12] = test: Potentiation of cyclophosphamide-induced cytotoxicity against human MX1 cells xenografted in SCID mouse assessed as growth inhibition at 12.5 mg/kg/day, sc osmotic minipump after 48 days relative to cyclophosphamide monotherapy; assay type: functional; settings: route subcutaneous; outline: as §3
MX1 [13] = test: Potentiation of cyclophosphamide-induced cytotoxicity against human MX1 cells xenografted in SCID mouse assessed as growth inhibition at 25 mg/kg/day, sc osmotic minipump after 48 days relative to cyclophosphamide monotherapy; assay type: functional; settings: route subcutaneous; outline: as §3
MX1 [14] = test: Potentiation of carboplatin-induced cytotoxicity against human MX1 cells xenografted in SCID mouse assessed as growth inhibition at 50 mg/kg/day, sc osmotic minipump after 42 days relative to carboplatin monotherapy; assay type: functional; settings: route subcutaneous; outline: as §2
MX1 [15] = test: Potentiation of carboplatin-induced cytotoxicity against human MX1 cells xenografted in SCID mouse assessed as growth inhibition at 25 mg/kg/day, sc osmotic minipump after 42 days relative to carboplatin monotherapy; assay type: functional; settings: route subcutaneous; outline: as §2
[16] = Oral bioavailability in CD1 mouse at 10 mg/kg; assay type: ADME, organism-based; settings: in vivo
Outline: (§4)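 Mouse PK: oral dose 10 mg/kg in 2.5% EtOH, 1 drop Tween-80, 25% PEG400 in PBS; iv dose 3 mg/kg in 2.5% EtOH, 5% DMSO, 1 drop Tween-80, 25% PEG400 in PBS. Oral bioavailability, iv half-life, oral AUC and Cmax derived from plasma profiles.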

[17] = Half life in CD1 mouse at 3 mg/kg, iv; assay type: ADME, organism-based; set-up: dose 3 mg/kg, route intravenous; settings: in vivo; outline: as §4
[18] = AUC in CD1 mouse at 10 mg/kg, po; assay type: ADME, organism-based; set-up: dose 10 mg/kg, route oral; settings: plasma; outline: as §4
[19] = Cmax in CD1 mouse at 10 mg/kg, po; assay type: ADME, organism-based; set-up: dose 10 mg/kg, route oral; settings: in vivo; outline: as §4
[20] = Volume of distribution at steady state in CD1 mouse at 10 mg/kg; assay type: ADME, organism-based; set-up: dose 10 mg/kg; settings: in vivo, read-out: Vdss
[21] = Clearance in CD1 mouse at 10 mg/kg; assay type: ADME, organism-based; set-up: dose 10 mg/kg; settings: in vivo
Outline: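 Mouse pharmacokinetics. Oral dose of 10 mg/kg in 2.5% EtOH, 1 drop Tween-80 and 25% PEG400 in PBS. Intravenous dose of 3 mg/kg in 2.5% EtOH, 5% DMSO, 1 drop Tween-80 and 25% PEG400 in PBS.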

[22] = Oral bioavailability in Sprague-Dawley rat at 5 mg/kg; assay type: ADME, organism-based; settings: in vivo
[23] = Half life in Sprague-Dawley rat at 5 mg/kg, iv; assay type: ADME, organism-based; set-up: dose 5 mg/kg, route intravenous; settings: in vivo
[24] = AUC in Sprague-Dawley rat at 5 mg/kg, po; assay type: ADME, organism-based; set-up: dose 5 mg/kg, route oral; settings: plasma
[25] = Cmax in Sprague-Dawley rat at 5 mg/kg, po; assay type: ADME, organism-based; set-up: dose 5 mg/kg, route oral; settings: in vivo

- fraction unbound at 5 µM [1]: 0.59
- fraction unbound at 5 µM [2]: 0.59
- bioavailability [16]: 92%
- half-life [17]: 1.6 h
- AUC [18]: 2200 ng·h/mL
- Cmax [19]: 1600 ng/mL
- Vd [20]: 9.4 L/kg
- clearance [21]: 68.3 mL/min/kg
- bioavailability [22]: 61%
- half-life [23]: 1.2 h
- AUC [24]: 1500 ng·h/mL
- Cmax [25]: 500 ng/mL
SMILES: C[C@]1(c2nc3c(C(N)=O)cccc3[nH]2)CCCN1 [VELIPARIB]
- Activity (B16-F10 [3]): 2452 mm3
- TGI (B16-F10 [4]): 28%
- TGI (B16-F10 [5]): 64%
- TGI (B16-F10 [6]): 60%
- TGI (B16-F10 [7]): 43%
- TGI (MX1 [8]): 21%
- TGI (MX1 [9]): 58%
- TGI (MX1 [10]): 17%
- TGI (MX1 [11]): 31%
- TGI (MX1 [12]): 33%
- TGI (MX1 [13]): 61%
- TGI (MX1 [14]): 91%
- TGI (MX1 [15]): 78%
